According to publication PMC6589821 (Bioorganic & medicinal chemistry, 2019):
“Also recorded” adds a separate entry of the source.

What was measured:
pseudotyped HIV = conditions: earlier work; cited from earlier work
p160 Gag-Pol = conditions: earlier work; cited from earlier work
HIV-1 FSS RNA [1] = experiment: SPR binding to immobilised HIV-1 FSS RNA; conditions: for ka / kd: SPR, 1:1 Langmuir fit, average of four curves
HIV IIIB = conditions: earlier work; cited from earlier work
HIV-1 AD.MDR01 = conditions: patient-derived strain; cited from earlier work
HEK293FT cells = experiment: WST-1 cytotoxicity assay; type: cell-based; conditions: 24 hours
IRF5 RNA = experiment: Competition dialysis, IRF5 mRNA hairpin; type: binding, human; conditions: 2.0 μM compound, 2.5 μM RNA, 36 hours
Summary of the method: (§1)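 RNA hairpins refolded at 2.5 μM in PBS with 1 mM EDTA (3 min 25 °C, 3 min 90 °C, 5 min 27 °C). Duplicate dialysis tubes (MWCO 3500) of RNA, plus an RNA-free control, dialysed 36 h against 2.0 μM test compound in PBS. Bound compound released with 1% Triton X-100 (final). Total compound per tube quantified by HPLC against a calibration curve.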

HIV-1 FSS RNA [2] = experiment: Competitive SPR assay with excess yeast tRNA in solution; type: binding
Summary of the method: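 Streptavidin was coupled by EDC/NHS onto a CM5 chip, then ethanolamine-blocked; about 2000 RU of biotinylated HIV-1 FSS RNA (refolded 3 min at 75 °C in HBS, pH 7.4) was captured on one flow cell. Analyte was injected with or without excess bulk yeast tRNA at 80 μL/min for 1 min in HBS. At least two injections per condition.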

[3] = tested on: hairpin derived from BDNF; experiment: Competition dialysis, BDNF mRNA hairpin; type: binding, human; conditions: 2.0 μM compound, 2.5 μM RNA, 36 hours
Summary of the method: as §1

HIV-1 FSS RNA [4] = experiment: Competition dialysis, HIV-1 FSS hairpin; type: binding; conditions: 2.0 μM compound, 2.5 μM RNA, 36 hours, 8 competing human hairpins
Summary of the method: as §1

Row | SMILES | ka (HIV-1 FSS RNA [1]) | kd (HIV-1 FSS RNA [1]) | other results
1 | CCc1nc2cc3ccccc3cc2cc1C(=O)N[C@@H](C/C=C\C[C@H](NC(=O)c1cc2cc3ccccc3cc2nc1CC)C(=O)N1CCC[C@H]1C(=O)N[C@@H](Cc1ccccc1)C(=O)NCCCN)C(=O)N1CCC[C@H]1C(=O)N[C@@H](Cc1ccccc1)C(=O)NCCCN [Compound 2] |  |  | effect on pseudotyped HIV (pseudotyped HIV): inhibited both production and infectivity; p160 Gag-Pol level in virus (Western blot) (p160 Gag-Pol): concentration-dependent increases in p160 Gag-Pol
2 | CCc1nc2cc3ccccc3cc2cc1C(=O)N(C)[C@@H](CCn1cc(C[C@@H](C(=O)N2CCC[C@H]2C(=O)N(C)[C@@H](Cc2ccccc2)C(=O)NCCCN)N(C)C(=O)c2cc3cc4ccccc4cc3nc2CC)nn1)C(=O)N1CCC[C@H]1C(=O)N(C)[C@@H](Cc1ccccc1)C(=O)NCCCN [Compound 3] | 190000 M⁻¹ s⁻¹ | 0.003 s⁻¹ | effect on pseudotyped HIV (pseudotyped HIV): inhibited both production and infectivity; inhibition of laboratory strain HIV-1 IIIB (HIV IIIB): inhibited; p160 Gag-Pol level in virus (Western blot) (p160 Gag-Pol): concentration-dependent increases in p160 Gag-Pol; inhibition of multidrug resistant strain (HIV-1 AD.MDR01): inhibited
3 | CCc1nc2ccccc2cc1C(=O)N(C)[C@@H](CCn1cc(C[C@@H](C(=O)N2CCC[C@H]2C(=O)N(C)[C@@H](Cc2ccccc2)C(=O)NCCCN)N(C)C(=O)c2cc3ccccc3nc2CC)nn1)C(=O)N1CCC[C@H]1C(=O)N(C)[C@@H](Cc1ccccc1)C(=O)NCCCN [Compound 4] | 64900 M⁻¹ s⁻¹ | 0.0237 s⁻¹ | effect on cellular metabolism (WST-1) (HEK293FT cells): significant effects below a concentration of 40 micromolar
4 | CCc1nc2ccccc2cc1C(=O)N(C)[C@@H](CCn1cc(C[C@@H](C(=O)N2C[C@H](O)C[C@H]2C(=O)N(C)[C@@H](Cc2ccccc2)C(=O)NCCCN)N(C)C(=O)c2cc3ccccc3nc2CC)nn1)C(=O)N1C[C@H](O)C[C@H]1C(=O)N(C)[C@@H](Cc1ccccc1)C(=O)NCCCN [Compound 5] | 14900 M⁻¹ s⁻¹ | 0.0068 s⁻¹ | 
5 | CN(C(=O)c1cnc2ccccc2c1)[C@@H](CCn1cc(C[C@@H](C(=O)N2CCC[C@H]2C(=O)N(C)[C@@H](Cc2ccccc2)C(=O)NCCCN)N(C)C(=O)c2cnc3ccccc3c2)nn1)C(=O)N1CCC[C@H]1C(=O)N(C)[C@@H](Cc1ccccc1)C(=O)NCCCN [Compound 6] | 56600 M⁻¹ s⁻¹ | 0.00226 s⁻¹ | binding in competition dialysis (IRF5 RNA): appreciably bound; fold lower affinity for the FSS than compound 3 (HIV-1 FSS RNA [1]; KD ratio versus 3): 4 fold; change of binding constant with versus without excess tRNA (HIV-1 FSS RNA [2]; SPR traces with and without excess tRNA): within statistical error; also recorded: little impact on binding; binding in competition dialysis [3]: appreciably bound; binding among hairpins in competition dialysis (HIV-1 FSS RNA [4]): preferentially binds to HIV-1 FSS
6 | CN(C(=O)c1cnc2ccccc2c1)[C@@H](CCn1cc(C[C@@H](C(=O)N2C[C@H](O)C[C@H]2C(=O)N(C)[C@@H](Cc2ccccc2)C(=O)NCCCN)N(C)C(=O)c2cnc3ccccc3c2)nn1)C(=O)N1C[C@H](O)C[C@H]1C(=O)N(C)[C@@H](Cc1ccccc1)C(=O)NCCCN [Compound 7] | 67400 M⁻¹ s⁻¹ | 0.00542 s⁻¹ | 
7 | CCc1nc2ccccc2cc1C(=O)N(C)[C@@H](CCn1cc(C[C@@H](C(=O)N2CCC[C@H]2C(=O)N(C)[C@@H](Cc2ccccc2)C(N)=O)N(C)C(=O)c2cc3ccccc3nc2CC)nn1)C(=O)N1CCC[C@H]1C(=O)N(C)[C@@H](Cc1ccccc1)C(N)=O [Compound 8] | 1690 M⁻¹ s⁻¹ | 0.0207 s⁻¹ | 
8 | CN(C(=O)c1cnc2ccccc2c1)[C@@H](CCn1cc(C[C@@H](C(=O)N2C[C@H](O)C[C@H]2C(=O)N(C)[C@@H](Cc2ccccc2)C(N)=O)N(C)C(=O)c2cnc3ccccc3c2)nn1)C(=O)N1C[C@H](O)C[C@H]1C(=O)N(C)[C@@H](Cc1ccccc1)C(N)=O [Compound 10] | 4090 M⁻¹ s⁻¹ | 0.00541 s⁻¹ | fold difference in KD between 10 and 6 (HIV-1 FSS RNA [1]; KD ratio 10 versus 6): 23 fold
9 | NC[C@@H]1O[C@H](O[C@H]2[C@@H](O)[C@H](O[C@@H]3[C@@H](O)[C@H](N)C[C@H](N)[C@H]3O[C@H]3O[C@H](CN)[C@@H](O)[C@H](O)[C@H]3N)O[C@@H]2CO)[C@H](N)[C@@H](O)[C@@H]1O [Neomycin, neomycin, reference compound] |  |  | SPR signal for HIV-1 FSS binding with tRNA (HIV-1 FSS RNA [2]; 30 μM tRNA, 3-fold excess relative to neomycin): completely ablated
